This passage reports MIC results from ChEMBL document CHEMBL4837210 (Eur J Med Chem, 2021).

What all share (assay type): functional
The test system of one assay is Bacillus pumilus. As to the kind of experiment: Antibacterial activity against penicillin-susceptible Bacillus pumilus CMCC 63202 assessed as bacterial growth inhibition by broth dilution method. The settings on record: time 24 hrs. Summed up: (§1)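 Broth microdilution in Mueller Hinton broth. A 0.5 McFarland suspension was diluted tenfold, giving an inoculum of 1.5 × 10⁷ cfu/mL. This was added to 2-fold serial compound dilutions from […]. Plates were incubated aerobically at 37 °C for 24 h. MIC was the lowest concentration with no visible turbidity.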

A further assay concerns Bacillus subtilis. As to the kind of experiment: Antibacterial activity against penicillin-susceptible Bacillus subtilis ATCC 9372 assessed as bacterial growth inhibition incubated for 24 hrs by CLSI protocol based broth microdilution method.
The test system of assay [1] is Staphylococcus aureus. Kind of assay: Antibacterial activity against methicillin-resistant Staphylococcus aureus ATCC 43300 assessed as inhibition of bacterial growth by broth microdilution method. The settings on record: time 24 hrs. Summed up:
(§2)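 Broth microdilution MIC. A 0.5 McFarland suspension was diluted 10-fold and added at 1.5 × 10⁷ cfu/mL to 2-fold dilutions (0.125–64) in Mueller Hinton broth. Incubated aerobically 24 h at 37 °C. MIC was the lowest concentration with no visible turbidity.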

Assay [2] concerns Staphylococcus aureus. Kind of assay: Antibacterial activity against Staphylococcus aureus assessed as inhibition of bacterial growth measured by broth microdilution method. The following applies: time 24 hrs. Summed up: as §1
Another assay has as its system Pseudomonas aeruginosa. Kind of assay: Antibacterial activity against penicillin-susceptible Pseudomonas aeruginosa ATCC27853 assessed as bacterial growth inhibition incubated for 24 hrs by CLSI protocol based broth microdilution method.
Assay [3] deals with Staphylococcus epidermidis. Kind of assay: Antibacterial activity against penicillin-resistant Staphylococcus epidermidis assessed as inhibition of bacterial growth measured by broth microdilution method. The settings on record: time 24 hrs.
Assay [4] concerns Staphylococcus aureus. Kind of assay: Antibacterial activity against penicillin-resistant Staphylococcus aureus assessed as inhibition of bacterial growth measured by broth microdilution method. The settings on record: time 24 hrs. Summed up: as §2
In assay [5] the test system is Streptococcus pyogenes. As to the kind of experiment: Antibacterial activity against erythromycin-resistant Streptococcus pyogenes 2 assessed as bacterial growth inhibition incubated for 24 hrs by CLSI protocol based broth microdilution method.
The test system of another assay is Escherichia coli. As to the kind of experiment: Antibacterial activity against penicillin-susceptible Escherichia coli ATCC 25922 assessed as inhibition of bacterial growth measured by broth microdilution method. The following applies: time 24 hrs. Summed up: as §1
Assay [6] deals with Staphylococcus aureus. As to the kind of experiment: Antibacterial activity against erythromycin-susceptible Staphylococcus aureus ATCC 25923 assessed as bacterial growth inhibition incubated for 24 hrs by CLSI protocol based broth microdilution method.
Assay [7] deals with Streptococcus pyogenes. Kind of assay: Antibacterial activity against erythromycin-susceptible Streptococcus pyogenes clinical isolate 1 assessed as bacterial growth inhibition incubated for 24 hrs by CLSI protocol based broth microdilution method.

As for `Cc1ccccc1C#Cc1c2ccccc2[n+](C)c2ccccc12.[I-]`, the MIC in the assay with Bacillus pumilus is 8 µg/mL; with Bacillus subtilis it was 8 µg/mL; in the assay with Staphylococcus aureus [1], 4 µg/mL; in the assay on Staphylococcus aureus [2], 2 µg/mL; in the assay on Pseudomonas aeruginosa, more than 64 µg/mL; in assay [3], 16 µg/mL. The MIC in the assay on Staphylococcus aureus [4] was 8 µg/mL; with Streptococcus pyogenes [5], 16 µg/mL; in the assay with Escherichia coli, more than 64 µg/mL; in the assay on Staphylococcus aureus [6] it was 4 µg/mL; with Streptococcus pyogenes [7], 8 µg/mL.
As to `CCc1ccc(-c2c3ccccc3[n+](C)c3ccccc23)cc1.[I-]`, the MIC was 4 µg/mL in the assay with Bacillus pumilus; 2 µg/mL in the assay on Bacillus subtilis; 16 µg/mL in the assay on Staphylococcus aureus [1]; 1 µg/mL in the assay on Staphylococcus aureus [2]; more than 64 µg/mL in the assay on Pseudomonas aeruginosa; 32 µg/mL in [3]. Also, the MIC with Staphylococcus aureus [4] is 64 µg/mL; with Streptococcus pyogenes [5] it was 4 µg/mL; in the assay with Escherichia coli, more than 64 µg/mL; in the assay on Staphylococcus aureus [6] it was 0.25 µg/mL; in the assay on Streptococcus pyogenes [7], 2 µg/mL.
`COc1ccc(-c2c3ccccc3[n+](C)c3ccccc23)cc1.[I-]`: the MIC is 16 µg/mL with Bacillus pumilus; 8 µg/mL in the assay with Bacillus subtilis; more than 64 µg/mL with Staphylococcus aureus [1]; 8 µg/mL with Staphylococcus aureus [2]; more than 64 µg/mL in the assay with Pseudomonas aeruginosa; more than 64 µg/mL in assay [3]. The MIC with Staphylococcus aureus [4] is more than 64 µg/mL; with Streptococcus pyogenes [5], 16 µg/mL; with Escherichia coli, more than 64 µg/mL; in the assay with Staphylococcus aureus [6], 4 µg/mL; in the assay with Streptococcus pyogenes [7], 8 µg/mL.
As for `CCOc1ccc(C#Cc2c3ccccc3[n+](C)c3ccccc23)cc1.[I-]`, the MIC is 4 µg/mL with Bacillus pumilus; 4 µg/mL with Bacillus subtilis; 4 µg/mL in the assay on Staphylococcus aureus [1]; 4 µg/mL with Staphylococcus aureus [2]; more than 64 µg/mL with Pseudomonas aeruginosa; 8 µg/mL in assay [3]. Also, the MIC was 8 µg/mL in the assay on Staphylococcus aureus [4]; 8 µg/mL with Streptococcus pyogenes [5]; more than 64 µg/mL in the assay on Escherichia coli; 4 µg/mL with Staphylococcus aureus [6]; 16 µg/mL with Streptococcus pyogenes [7].
For `COc1cccc(-c2c3ccccc3[n+](C)c3ccccc23)c1.[I-]`, the minimum inhibitory concentration (MIC) in the assay with Bacillus pumilus is 32 µg/mL; in the assay with Bacillus subtilis it was 16 µg/mL; in the assay on Staphylococcus aureus [1] it was more than 64 µg/mL; with Staphylococcus aureus [2] it was 8 µg/mL; with Pseudomonas aeruginosa it was more than 64 µg/mL; in [3] it was more than 64 µg/mL. Moreover, the MIC in the assay on Staphylococcus aureus [4] was more than 64 µg/mL; with Streptococcus pyogenes [5], 32 µg/mL; in the assay on Escherichia coli, more than 64 µg/mL; in the assay on Staphylococcus aureus [6], 4 µg/mL; with Streptococcus pyogenes [7] it was 8 µg/mL.
For `COc1ccc(C#Cc2c3ccccc3[n+](C)c3ccccc23)cc1.[I-]`, the MIC in the assay with Bacillus pumilus is 4 µg/mL; in the assay on Bacillus subtilis, 4 µg/mL; in the assay with Staphylococcus aureus [1], 8 µg/mL; in the assay with Staphylococcus aureus [2], 4 µg/mL; with Pseudomonas aeruginosa it was more than 64 µg/mL; in [3], 16 µg/mL. The MIC with Staphylococcus aureus [4] was 16 µg/mL; in the assay with Streptococcus pyogenes [5] it was 16 µg/mL; with Escherichia coli, more than 64 µg/mL; in the assay with Staphylococcus aureus [6], 4 µg/mL; with Streptococcus pyogenes [7] it was 16 µg/mL.
Regarding `C[n+]1c2ccccc2c(-c2ccc(C(F)(F)F)cc2)c2ccccc21.[I-]`, the MIC with Bacillus pumilus is 16 µg/mL; with Bacillus subtilis, 4 µg/mL; in the assay with Staphylococcus aureus [1], 4 µg/mL; in the assay on Staphylococcus aureus [2], 2 µg/mL; with Pseudomonas aeruginosa it was more than 64 µg/mL; in assay [3] it was 32 µg/mL. The MIC in the assay with Staphylococcus aureus [4] was 64 µg/mL; in the assay on Streptococcus pyogenes [5], 2 µg/mL; with Escherichia coli, more than 64 µg/mL; in the assay with Staphylococcus aureus [6], 1 µg/mL; in the assay with Streptococcus pyogenes [7], 1 µg/mL.
As to `COc1ccc(/C=C/c2c3ccccc3[n+](C)c3ccccc23)cc1OC.[I-]`, the MIC with Bacillus pumilus was 1 µg/mL; with Bacillus subtilis, 8 µg/mL; with Staphylococcus aureus [1], 16 µg/mL; in the assay on Staphylococcus aureus [2], 8 µg/mL; with Pseudomonas aeruginosa, more than 64 µg/mL; in assay [3], 32 µg/mL. For the same compound, the MIC is 64 µg/mL in the assay on Staphylococcus aureus [4]; 4 µg/mL in the assay with Streptococcus pyogenes [5]; more than 64 µg/mL with Escherichia coli; 4 µg/mL with Staphylococcus aureus [6]; 2 µg/mL in the assay on Streptococcus pyogenes [7].
In the case of `CCCCCNc1c2ccccc2[n+](C)c2ccccc12.[Cl-]`, the MIC in the assay with Bacillus pumilus was more than 64 µg/mL; in the assay on Bacillus subtilis, 64 µg/mL; in the assay on Staphylococcus aureus [1], more than 64 µg/mL; with Staphylococcus aureus [2], more than 64 µg/mL; in the assay on Pseudomonas aeruginosa, more than 64 µg/mL; in [3], 64 µg/mL. For the same compound, the MIC was 64 µg/mL with Staphylococcus aureus [4]; 32 µg/mL in the assay with Streptococcus pyogenes [5]; more than 64 µg/mL in the assay with Escherichia coli; more than 64 µg/mL in the assay on Staphylococcus aureus [6]; 16 µg/mL with Streptococcus pyogenes [7].
For `CCc1ccc(/C=C/c2c3ccccc3[n+](C)c3ccccc23)cc1.[I-]`, the MIC in the assay on Bacillus pumilus was 1 µg/mL; with Bacillus subtilis, 1 µg/mL; in the assay on Staphylococcus aureus [1], 2 µg/mL; in the assay with Staphylococcus aureus [2] it was 1 µg/mL; in the assay with Pseudomonas aeruginosa, more than 64 µg/mL; in [3], 4 µg/mL. Besides, the MIC with Staphylococcus aureus [4] is 8 µg/mL; with Streptococcus pyogenes [5], 1 µg/mL; with Escherichia coli, 64 µg/mL; in the assay on Staphylococcus aureus [6], 0.5 µg/mL; in the assay on Streptococcus pyogenes [7], 0.5 µg/mL.
With `Cc1cccc(-c2c3ccccc3[n+](C)c3ccccc23)c1.[I-]`, the MIC is 16 µg/mL in the assay with Bacillus pumilus; 8 µg/mL with Bacillus subtilis; 64 µg/mL in the assay with Staphylococcus aureus [1]; 4 µg/mL in the assay with Staphylococcus aureus [2]; more than 64 µg/mL in the assay on Pseudomonas aeruginosa; more than 64 µg/mL in assay [3]. Moreover, the MIC in the assay with Staphylococcus aureus [4] was more than 64 µg/mL; in the assay on Streptococcus pyogenes [5], 16 µg/mL; in the assay on Escherichia coli, more than 64 µg/mL; in the assay on Staphylococcus aureus [6] it was 1 µg/mL; in the assay with Streptococcus pyogenes [7], 4 µg/mL.
With `C[n+]1c2ccccc2c(-c2ccccc2)c2ccccc21.[I-]`, the MIC in the assay with Bacillus pumilus was 32 µg/mL; in the assay on Bacillus subtilis, 16 µg/mL; in the assay on Staphylococcus aureus [1], more than 64 µg/mL; in the assay with Staphylococcus aureus [2] it was 8 µg/mL; with Pseudomonas aeruginosa, more than 64 µg/mL; in [3], more than 64 µg/mL. Moreover, the MIC in the assay on Staphylococcus aureus [4] was more than 64 µg/mL; with Streptococcus pyogenes [5], 32 µg/mL; in the assay with Escherichia coli, more than 64 µg/mL; with Staphylococcus aureus [6], 2 µg/mL; in the assay with Streptococcus pyogenes [7], 8 µg/mL.
Take `C[n+]1c2ccccc2c(-c2cccc(F)c2)c2ccccc21.[I-]`: the MIC in the assay with Bacillus pumilus is 32 µg/mL; with Bacillus subtilis it was 16 µg/mL; with Staphylococcus aureus [1] it was more than 64 µg/mL; in the assay on Staphylococcus aureus [2] it was 16 µg/mL; in the assay with Pseudomonas aeruginosa, more than 64 µg/mL; in assay [3], more than 64 µg/mL. Further, the MIC with Staphylococcus aureus [4] was more than 64 µg/mL; in the assay with Streptococcus pyogenes [5], 16 µg/mL; with Escherichia coli it was more than 64 µg/mL; with Staphylococcus aureus [6] it was 8 µg/mL; in the assay with Streptococcus pyogenes [7], 4 µg/mL.
As to `C[n+]1c2ccccc2c(C#Cc2ccccc2)c2ccccc21.[I-]`, the MIC is 8 µg/mL in the assay on Bacillus pumilus; 2 µg/mL in the assay with Bacillus subtilis; 2 µg/mL in the assay with Staphylococcus aureus [1]; 2 µg/mL with Staphylococcus aureus [2]; more than 64 µg/mL in the assay with Pseudomonas aeruginosa; 4 µg/mL in [3]. The MIC was 4 µg/mL in the assay on Staphylococcus aureus [4]; 8 µg/mL in the assay with Streptococcus pyogenes [5]; more than 64 µg/mL in the assay with Escherichia coli; 2 µg/mL in the assay with Staphylococcus aureus [6]; 4 µg/mL in the assay on Streptococcus pyogenes [7].
On to `CCCc1ccc(-c2c3ccccc3[n+](C)c3ccccc23)cc1.[I-]`, for which the MIC in the assay with Bacillus pumilus was 2 µg/mL; in the assay on Bacillus subtilis, 1 µg/mL; in the assay on Staphylococcus aureus [1] it was 4 µg/mL; in the assay on Staphylococcus aureus [2], 0.25 µg/mL; in the assay on Pseudomonas aeruginosa, more than 64 µg/mL; in [3], 8 µg/mL. The minimum inhibitory concentration (MIC) is 16 µg/mL with Staphylococcus aureus [4]; 4 µg/mL with Streptococcus pyogenes [5]; more than 64 µg/mL in the assay with Escherichia coli; 0.25 µg/mL in the assay on Staphylococcus aureus [6]; 1 µg/mL in the assay on Streptococcus pyogenes [7].
For the compound `CCCCCCCNc1c2ccccc2[n+](C)c2ccccc12.[Cl-]`, the MIC in the assay with Bacillus pumilus is 32 µg/mL; in the assay with Bacillus subtilis, 32 µg/mL; in the assay with Staphylococcus aureus [1], 32 µg/mL; in the assay with Staphylococcus aureus [2], 16 µg/mL; in the assay with Pseudomonas aeruginosa it was more than 64 µg/mL; in assay [3] it was 32 µg/mL. The MIC is 16 µg/mL in the assay with Staphylococcus aureus [4]; 32 µg/mL in the assay on Streptococcus pyogenes [5]; more than 64 µg/mL with Escherichia coli; 16 µg/mL in the assay on Staphylococcus aureus [6]; 16 µg/mL in the assay with Streptococcus pyogenes [7].
As for `C[n+]1c2ccccc2c(/C=C/c2ccc(-c3ccccc3)cc2)c2ccccc21.[I-]`, the MIC was 2 µg/mL in the assay on Bacillus pumilus; 1 µg/mL in the assay with Bacillus subtilis; 2 µg/mL in the assay with Staphylococcus aureus [1]; 1 µg/mL in the assay with Staphylococcus aureus [2]; more than 64 µg/mL in the assay on Pseudomonas aeruginosa; 2 µg/mL in [3]. In addition, the MIC in the assay with Staphylococcus aureus [4] was 4 µg/mL; with Streptococcus pyogenes [5], 0.5 µg/mL; with Escherichia coli, 32 µg/mL; in the assay with Staphylococcus aureus [6], 0.5 µg/mL; in the assay with Streptococcus pyogenes [7] it was 0.5 µg/mL.
